This is an account of results in PubChem BioAssay.

Test [1] in a line: S. cerevisiae growth inhibition in permissive medium (OD615), pilot counter-assay for S. cerevisiae lifespan shortening project, permissive growth control (AID 705). The following applies: OD615, 24 h, at 10 µM, active compounds read high. A digest of the protocol: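 System: engineered DeaD yeast; Medium: permissive raffinose/galactose medium; Compound dosing: 10 µM single dose, 0.25% DMSO; Incubation: 4 h cell pre-growth, 24 h exposure at 30 °C; Technique: OD at 615 nm; Evaluation: growth inhibition from lowered OD615 after 24 h.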

Test [2] can be described thus: S. cerevisiae growth inhibition in restrictive medium, OD615, pilot screen, restrictive growth control, yeast lifespan reduction project (AID 706;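 active means growth inhibition above a set limit, 3 SD over mean compound inhibition, in both replicates, cut at about 43% in these data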;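 further: modified DeaD lifespan yeast strain shifted to restrictive glucose medium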). The following applies: OD615, 48 h, at 10 µM, active compounds read high. A digest of the protocol: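 Material: modified S. cerevisiae; buffer or medium: CSMM-D glucose medium; doses: one concentration, 10 µM final, 0.25% DMSO; incubation: 48 h compound exposure at 30 °C; detection: optical density at 615 nm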

Test [3] is described as follows: doxorubicin toxicity protection in MRP-1 cells – H69AR cells, CellTiter-Glo, duplicate, MRP-1 activator project, pilot screen (AID 807;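 active means viability increase at or above a cutoff of the median across tested compounds plus 3 SD, cut at about 8.5% in these data, passing the limit was not always enough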;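 further: compound pretreatment 18-22 h then 72 h combined with doxorubicin; 0% = doxorubicin alone and 100% = vehicle without doxorubicin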). The following applies: H69AR viability with doxorubicin, CellTiter-Glo luminescence; at 10 µM; active compounds read high.
Test [4] can be described thus: viability of HCT116 without oncogenic beta-catenin – human colon tumor cells, pilot screen (AID 823;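 active means cell viability at or below a set limit in both duplicate runs, the limit being the all-compound median minus 4 SD, cut at about 23% in these data, passing the limit was not always enough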;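 further: 0% = wells killed by 20 µM Hyamine and 100% = untreated DMSO cell wells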). The following applies: HCT116 beta-catenin knockout viability, CellTiter-Glo, 60 h; at 10 µM; active compounds read low.
The nature of test [5]: viability of PTEN-null HCT116 cells – cell-based, HCT116 clonal line, CellTiter-Glo, pilot screen (AID 824;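 active means viability at or below 27.92% in each of two runs, the all-compound median minus 4 SD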;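 further: 0% = 20 µM Hyamine control and 100% = vehicle cell control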). The following applies: HCT116 PTEN-deleted viability, 60 h, at 10 µM, active compounds read low.
The nature of test [6]: RAM pathway blockade in budding yeast – dse1pr::URA3 reporter, 5-FOA selection, pilot screen (AID 869;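 active means inhibition over a set limit, the all-compound mean plus 3 SD, in both replicate runs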;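 further: 0% = DMSO wells with no growth and 100% = 10 µM 1-NA-PP1 with full growth; RAM network block rescues cells from 5-FOA so hits raise OD615 growth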). The following applies: S. cerevisiae dse1pr::URA3 5-FOA growth, OD615, 2 d; at 10 µM; active compounds read high; strain carries analog-sensitive mutant Cbk1 kinase.
Test [7] in a line: RAM signaling pathway blockade in yeast – S. cerevisiae, Pdr1DBD-CYC8 efflux-inhibited sensitized strain, primary screen (AID 1298;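 active means RAM network inhibition above 8.4% in each of two replicates, 3 SD over the compound average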;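 further: 0% = DMSO untreated cells without growth and 100% = 10 µM 1-NA-PP1 full growth; higher means more yeast growth rescued from 5-FOA killing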). The following applies: S. cerevisiae cbk1-as DSE1-URA3 strain, 5-FOA growth OD615, 2 d; at 50 µM; active compounds read high.

Values without a mark were called inactive. Inconclusive results are not listed. Activity calls are given as the source filed them.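 How the source made its calls, unless noted: active means growth inhibition above 25% in both replicates, a cutoff set 3 SD above the mean; inconclusive means above 25% in only one replicate; inactive means the rest.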

For the molecule `Cc1ccc(C(=O)CC(C(=O)O)c2cn(CCC#N)c3ccccc23)cc1` (stereo not drawn), the growth inhibition is -4% in test [1] and 3.92% in test [2]. For the same molecule, the viability increase in test [3] is -1.96%. For the same molecule, the viability in test [4] was 98.3%; in test [5] it was 104%. The inhibition in test [6] is 0.735%. In addition, in test [7], the RAM network inhibition is 3.81%.

As for `c1ccc(N2CCN(c3nnnn3-c3ccccc3)CC2)cc1`, the growth inhibition in test [1] is -10.6%; in test [2], 3.73%. For the same molecule, the viability increase in test [3] is -0.01%. Also, the values for the viability in test [4] and in test [5] were 76% and 75.7%, respectively. Further, in test [6], the inhibition is 1.12%. For the same molecule, the RAM network inhibition in test [7] was 9%.

For `CNC(=O)c1ccsc1NC(=O)c1ccc(Cl)s1`, the results for the growth inhibition in test [1] and in test [2] were -0.67% and 14.4%, respectively. In test [3], the viability increase is -3.2%. The viability in test [4] is 103%; in test [5], 85.6%. In addition, the inhibition in test [6] was 1.08%. In test [7], the RAM network inhibition is 2.36%.

Turning to `O=C(Cc1ccc2c(c1)OCCO2)c1c(O)cc(O)cc1O`, the growth inhibition in test [1] was -12.3%; in test [2], -4.45%. In test [3], the viability increase was -1.79%. In addition, the figures for the viability in test [4] and in test [5] were 96.1% and 94%, respectively. The inhibition in test [6] was 3.34%. In test [7], the RAM network inhibition was 6.58%.

Regarding `Cc1oc(-c2cccs2)nc1CS(=O)CC(=O)NCCCN1CC(C)CC(C)C1` (stereo not drawn), the growth inhibition is -8.47% in test [1] and -12.7% in test [2]. Also, in test [3], the viability increase is -1.75%. Further, the viability in test [4] is 93.9%; in test [5], 92.4%. Moreover, the inhibition in test [6] is 2.27%. For the same molecule, in test [7], the RAM network inhibition was 3.39%.

On to `CC(=O)Nc1ccc(-n2c(C)c(C(C)=O)c(C(C)=O)c2C)cc1`, for which the growth inhibition in test [1] was -2.51%; in test [2] it was -2.06%. In addition, in test [3], the viability increase is -2.3%. Also, the results for the viability in test [4] and in test [5] were 102% and 101%, respectively. The inhibition in test [6] was 0.515%. Further, the RAM network inhibition in test [7] is 4.97%.

In the case of `N#CC1=C(SCC(=O)Nc2ccccc2)NC(=O)CC1c1ccc(O)cc1` (stereo not drawn), the growth inhibition was -15.2% in test [1] and -10.5% in test [2]. Moreover, in test [3], the viability increase is -2.43%. In addition, the viability in test [4] was 91.4%; in test [5] it was 86.5%. In addition, the inhibition in test [6] was 1.42%. Also, the RAM network inhibition in test [7] was -0.69%.

For the molecule `CC1(C)CC(=O)C(C=NC2CCCCC2)=C(O)C1`, the results for the growth inhibition in test [1] and in test [2] were 0.43% and -1.72%, respectively. The viability increase in test [3] is -1.23%. The viability in test [4] was 98.7%; in test [5] it was 94.8%. In test [6], the inhibition is 1.33%. Moreover, the RAM network inhibition in test [7] was -1.28%.

In the case of `CCCNC(=O)c1noc2c1CCc1ccccc1-2`, the growth inhibition was -1.21% in test [1] and 5.41% in test [2]. For the same molecule, in test [3], the viability increase was -1.54%. Moreover, the viability in test [4] was 98.3%; in test [5] it was 104%. Moreover, in test [6], the inhibition is 0.305%. In addition, in test [7], the RAM network inhibition was -1.13%.

Turning to `O=C(Nc1nnc(-c2ccccc2)o1)Nc1ccccc1Cl`, the results for the growth inhibition in test [1] and in test [2] were -15.5% and -12%, respectively. Further, the viability increase in test [3] is -0.05%. For the same molecule, the viability in test [4] was 104%; in test [5] it was 97.4%. Besides, the inhibition in test [6] was 0.165%. Besides, the RAM network inhibition in test [7] is 4.83%.

As for `CCC(=O)Nc1nnc(-c2ccco2)o1`, the growth inhibition was -3.92% in test [1] and -4.75% in test [2]. Further, the viability increase in test [3] was -0.45%. Further, the viability is 93.8% in test [4] and 102% in test [5]. In addition, in test [6], the inhibition is 0.105%. Moreover, the RAM network inhibition in test [7] was 4.9%.

For `Cc1cc(C)nc(SCCn2c(N3CCC(C)CC3)nc3c2c(=O)n(C)c(=O)n3C)n1`, the results for the growth inhibition in test [1] and in test [2] were -3.83% and 0.625%, respectively. In test [3], the viability increase is 1.09%. Besides, the viability in test [4] was 99.9%; in test [5], 97.3%. Also, the inhibition in test [6] was 1.71%. The RAM network inhibition in test [7] is 1.91%.

On to `COc1ccc(C(=O)/C(C)=N/O)cc1OC`, for which the figures for the growth inhibition in test [1] and in test [2] were -15.6% and -1.75%, respectively. Also, in test [3], the viability increase is -0.59%. In addition, the results for the viability in test [4] and in test [5] were 90.5% and 88.6%, respectively. In addition, the inhibition in test [6] was 1.42%. Further, the RAM network inhibition in test [7] was 2.98%.

On to `COc1ccc(OC)c(N(CC(=O)O)S(=O)(=O)c2ccc(OC)c(OC)c2)c1`, for which the results for the growth inhibition in test [1] and in test [2] were -2.7% and -11.1%, respectively. Moreover, the viability increase in test [3] was -0.41%. Moreover, the viability is 98.9% in test [4] and 94% in test [5]. In test [6], the inhibition was 2.03%. The RAM network inhibition in test [7] was 4.23%.

`CCOC(=O)c1c(C)n(C)c2ccc(OCC(O)CN3CCCCCC3)cc12` (stereo not drawn): the figures for the growth inhibition in test [1] and in test [2] were -0.855% and -3.17%, respectively. Besides, in test [3], the viability increase was -5.4%. Also, the viability in test [4] is 61.5%; in test [5], 62.5%. In addition, the inhibition in test [6] is 0.77%. Further, the RAM network inhibition in test [7] was 2.14%.

With `Cn1c(=O)c(C(=O)Nc2ncccn2)c(O)c2ccccc21`, the growth inhibition was 39.2% (active) in test [1] and 63.5% (active) in test [2]. For the same molecule, in test [3], the viability increase was -3.95%. In addition, the viability is 87.1% in test [4] and 89.5% in test [5]. The inhibition in test [6] was 0.475%. For the same molecule, the RAM network inhibition in test [7] is -1.44%.

With `CC1=C(C(N)=O)C(c2ccccc2)n2nc(-c3cccc(C)c3)nc2N1` (stereo not drawn), the growth inhibition was 3.1% in test [1] and 2.56% in test [2]. The viability increase in test [3] was -2.74%. Further, the results for the viability in test [4] and in test [5] were 98.9% and 97.1%, respectively. Also, the inhibition in test [6] is 0.79%. Moreover, the RAM network inhibition in test [7] is 3.91%.

On to `Cc1cccc(NC(=O)C2CCN(S(=O)(=O)c3cccc4cccnc34)CC2)n1`, for which the figures for the growth inhibition in test [1] and in test [2] were -2.91% and 4.94%, respectively. Further, the viability increase in test [3] was -3.03%. For the same molecule, the viability is 87.2% in test [4] and 84.7% in test [5]. In addition, in test [6], the inhibition is 1.35%. In addition, the RAM network inhibition in test [7] is 1.44%.

Turning to `O=C(NC(C(=O)c1ccccc1)N1CCCCC1)c1ccccc1` (stereo not drawn), the results for the growth inhibition in test [1] and in test [2] were -8.09% and -3.47%, respectively. Besides, the viability increase in test [3] was -2.31%. In addition, the viability in test [4] was 91.2%; in test [5], 98%. Further, in test [6], the inhibition was -0.65%. Moreover, the RAM network inhibition in test [7] was 1.67%.

As for `COc1ccc(N(CC(=O)NC2CCCCC2)S(=O)(=O)c2cccnc2)cc1`, the values for the growth inhibition in test [1] and in test [2] were -2.11% and 3.61%, respectively. In addition, the viability increase in test [3] is -1.68%. Further, the viability in test [4] was 99.6%; in test [5] it was 105%. Further, the inhibition in test [6] was 1.57%. Besides, the RAM network inhibition in test [7] is 2.86%.

As for `COc1ccccc1NC(=O)Cn1cnc2c(oc3ccccc32)c1=O`, the growth inhibition in test [1] is -11.8%; in test [2], -11.6%. For the same molecule, the viability increase in test [3] is -1.93%. Moreover, the viability in test [4] was 107%; in test [5], 100%. Besides, in test [6], the inhibition is 1.6%. Also, the RAM network inhibition in test [7] was -1.27%.

Take `c1cc2c3c(cccc3c1)C(N1CCCCC1)=N2`: the growth inhibition was 1.8% in test [1] and -3.38% in test [2]. The viability increase in test [3] is -4.54%. In addition, the viability in test [4] was 72.1%; in test [5], 74.4%. The inhibition in test [6] is 0.665%. Also, the RAM network inhibition in test [7] is 1.88%.

For the molecule `CCOc1ccc(C2CC(c3ccc(CC)cc3)Nc3nc(N)nn32)cc1` (stereo not drawn), the growth inhibition is 13.7% in test [1] and 21.5% in test [2]. Moreover, the viability increase in test [3] was 5.61%. Also, the viability is 97.5% in test [4] and 90.2% in test [5]. The inhibition in test [6] was 0.69%. Moreover, in test [7], the RAM network inhibition is 8.15%.

Take `CC(=O)N1CCC(C(=O)Nc2ccccc2)(N(Cc2ccccc2)C(=O)c2cccnc2)CC1`: the growth inhibition in test [1] was -2.38%; in test [2] it was 4.33%. The viability increase in test [3] was -0.15%. Besides, the viability was 95.7% in test [4] and 86.7% in test [5]. The inhibition in test [6] was 1.47%. Besides, the RAM network inhibition in test [7] was -1.39%.
